Reference: ChEMBL document CHEMBL4359873, “Benzothienoquinazolinones as new multi-target scaffolds: Dual inhibition of human Topoisomerase I and tubulin polymerization” (Eur J Med Chem, 2019)
Activity calls are given as the source filed them. The rule behind the calls is not given here.

Key:
Tubulin (Bos taurus) [1] = target: T1, Tubulin (Bos taurus) (UniProt Q6B856+Q862L2+Q862F3); test: Inhibition of bovine tubulin at 10 uM assessed as tubulin heterodimers assembly to form microtubule by measuring OD at 350nm in presence of GTP measured every 30 secs for 90 mins by turbidimetric assay; type: protein assay
Method in brief: (§1)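 Kit-based assay: 60 µM tubulin in 1x PB-GTP with compound at 10 µM final (DMSO vehicle control), 37 °C, 10 s shaking before each reading. Turbidity read at 350 nm every 30 s for 90 min. Paclitaxel and Vinblastine at 10 µM final as stabilizing and destabilizing references.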

MDA-MB-231 = test: Antiproliferative activity against triple negative human MDA-MB-231 cells assessed as reduction in cell viability after 72 hrs by MTT assay; type: functional, cell-based; conditions: MDA-MB-231, 72 h
Method in brief: (§2)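 Cells seeded, grown 24 h in full medium, then serum-starved 24 h before compound exposure. Six concentrations (0.1, 1, 10, 20, 40, 100 µM) tested in triplicate; MTT absorbance read at 570 nm; results as % of basal, IC50 calculated. Means ± standard deviations. MCF-7 in DMEM-F12 with 5% NCS, MDA-MB-231 with 5% FBS, MCF-10A with 5% horse serum plus hEGF, insulin, hydrocortisone, cholera enterotoxin; 37 °C, 5% CO2.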

MCF7 = test: Antiproliferative activity against ER-alpha positive human MCF7 cells assessed as reduction in cell viability after 72 hrs by MTT assay; type: functional, cell-based; conditions: MCF7, 72 h; method in brief: as §2
MCF-10A = test: Cytotoxicity against human MCF10A cells assessed as reduction in cell viability after 72 hrs by MTT assay; type: cell-based; method in brief: as §2
[2] = target: T2, DNA topoisomerase 1 (Homo sapiens) (UniProt P11387); test: Inhibition of recombinant human topoisomerase 1 mediated DNA relaxation assessed as uncleaved plasmid DNA at 50 uM using supercoiled pHOT1 plasmid as substrate after 1 hr by ethidium bromide staining based agarose gel electrophoresis
T2 sequence (whole entry): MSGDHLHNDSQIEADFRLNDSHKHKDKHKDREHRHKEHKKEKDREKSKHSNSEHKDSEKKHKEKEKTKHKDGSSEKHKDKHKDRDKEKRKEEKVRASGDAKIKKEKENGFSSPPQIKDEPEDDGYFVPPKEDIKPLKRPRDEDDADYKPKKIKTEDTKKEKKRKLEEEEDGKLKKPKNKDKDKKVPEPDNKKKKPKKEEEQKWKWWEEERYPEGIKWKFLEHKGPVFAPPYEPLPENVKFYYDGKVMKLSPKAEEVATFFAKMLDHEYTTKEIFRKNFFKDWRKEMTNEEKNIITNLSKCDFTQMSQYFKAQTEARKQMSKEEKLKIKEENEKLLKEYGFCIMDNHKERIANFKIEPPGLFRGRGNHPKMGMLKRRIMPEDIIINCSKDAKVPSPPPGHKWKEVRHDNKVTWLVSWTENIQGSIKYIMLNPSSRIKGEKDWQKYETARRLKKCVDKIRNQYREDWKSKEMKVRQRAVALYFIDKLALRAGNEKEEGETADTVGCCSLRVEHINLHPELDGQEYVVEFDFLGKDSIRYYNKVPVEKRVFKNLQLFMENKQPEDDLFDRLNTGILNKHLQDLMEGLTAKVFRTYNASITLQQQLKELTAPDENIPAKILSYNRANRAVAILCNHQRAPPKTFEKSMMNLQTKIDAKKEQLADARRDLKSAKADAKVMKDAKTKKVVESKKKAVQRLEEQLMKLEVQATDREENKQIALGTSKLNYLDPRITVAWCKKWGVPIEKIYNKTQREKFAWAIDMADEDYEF
Method in brief: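 Relaxation in 20 µL: 0.25 µg supercoiled pHOT1 in TE buffer, 2 units recombinant hTopo I, compound at 50 µM final, 1 h at 37 °C. Run on 1% agarose in 1x TAE without EB, then stained 30 min with EB (0.5 µg/mL), washed 15 min in water, viewed under UV. Three repeats.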

[3] = target: DNA topoisomerase 2-alpha (Homo sapiens) (UniProt P11388); test: Inhibition of human topoisomerase 2 mediated decatenation at 50 uM using kinetoplast DNA as susbtrate after 1 hr by ethidium bromide staining based agarose gel electrophoresis
DNA topoisomerase 2-alpha (Homo sapiens), sequence (P11388 whole entry): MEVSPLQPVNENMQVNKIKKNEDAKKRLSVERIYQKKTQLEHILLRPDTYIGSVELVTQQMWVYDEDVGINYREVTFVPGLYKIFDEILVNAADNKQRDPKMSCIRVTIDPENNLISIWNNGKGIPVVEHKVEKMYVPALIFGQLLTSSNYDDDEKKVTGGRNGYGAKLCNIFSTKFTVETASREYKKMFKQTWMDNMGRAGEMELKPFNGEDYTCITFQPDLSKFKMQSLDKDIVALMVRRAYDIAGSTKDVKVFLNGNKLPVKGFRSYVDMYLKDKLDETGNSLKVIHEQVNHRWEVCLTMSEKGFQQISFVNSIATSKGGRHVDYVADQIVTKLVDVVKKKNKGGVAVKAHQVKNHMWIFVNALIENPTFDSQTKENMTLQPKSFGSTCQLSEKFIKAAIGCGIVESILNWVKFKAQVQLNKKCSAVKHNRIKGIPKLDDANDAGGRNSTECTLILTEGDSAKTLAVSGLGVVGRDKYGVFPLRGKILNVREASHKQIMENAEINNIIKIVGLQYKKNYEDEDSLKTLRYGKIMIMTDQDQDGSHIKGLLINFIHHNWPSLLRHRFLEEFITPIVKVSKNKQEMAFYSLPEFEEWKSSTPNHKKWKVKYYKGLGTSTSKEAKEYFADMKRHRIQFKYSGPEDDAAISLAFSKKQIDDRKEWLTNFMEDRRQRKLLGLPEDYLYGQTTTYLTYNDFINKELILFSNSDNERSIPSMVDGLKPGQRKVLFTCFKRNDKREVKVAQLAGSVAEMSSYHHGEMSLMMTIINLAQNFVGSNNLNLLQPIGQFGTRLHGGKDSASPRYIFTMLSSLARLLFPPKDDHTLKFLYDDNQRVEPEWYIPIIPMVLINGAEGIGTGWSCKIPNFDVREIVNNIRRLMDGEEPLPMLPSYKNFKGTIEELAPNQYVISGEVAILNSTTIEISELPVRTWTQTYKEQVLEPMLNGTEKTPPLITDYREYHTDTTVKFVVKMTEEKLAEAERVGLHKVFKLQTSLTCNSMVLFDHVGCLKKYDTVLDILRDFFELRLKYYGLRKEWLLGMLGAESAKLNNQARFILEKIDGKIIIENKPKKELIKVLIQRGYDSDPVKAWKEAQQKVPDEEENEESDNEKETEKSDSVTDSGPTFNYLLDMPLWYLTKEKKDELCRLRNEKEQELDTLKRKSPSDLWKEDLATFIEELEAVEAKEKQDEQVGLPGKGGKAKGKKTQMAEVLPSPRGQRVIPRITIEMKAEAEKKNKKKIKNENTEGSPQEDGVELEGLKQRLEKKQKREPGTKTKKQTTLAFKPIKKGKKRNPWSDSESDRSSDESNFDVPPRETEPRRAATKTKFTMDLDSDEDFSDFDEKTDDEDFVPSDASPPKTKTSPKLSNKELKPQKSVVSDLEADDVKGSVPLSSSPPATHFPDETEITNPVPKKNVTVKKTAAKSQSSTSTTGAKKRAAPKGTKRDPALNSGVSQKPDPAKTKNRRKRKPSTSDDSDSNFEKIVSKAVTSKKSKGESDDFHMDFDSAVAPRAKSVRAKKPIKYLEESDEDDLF
Method in brief: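 Decatenation in 20 µL with 0.2 µg kinetoplast DNA and 3 units hTopo II; compounds at 50 µM, 1 h at 37 °C.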

[4] = target: DNA topoisomerase 2-alpha (Homo sapiens) (UniProt P11388); test: Inhibition of human topoisomerase 2 mediated decatenation up to 100 uM using kinetoplast DNA as susbtrate after 1 hr by ethidium bromide staining based agarose gel electrophoresis
Tubulin (Bos taurus) [5] = target: T1, Tubulin (Bos taurus); test: Inhibition of bovine tubulin assessed as decrease in tubulin polymerization gradually followed by steady state decrease measured after 15 mins by turbidimetric assay; type: protein assay; method in brief: as §1
Tubulin (Bos taurus) [6] = target: T1, Tubulin (Bos taurus); test: Inhibition of bovine tubulin assessed as decrease in tubulin polymerization gradually followed by steady state decrease measured after 30 mins by turbidimetric assay; type: protein assay; method in brief: as §1

| Structure (SMILES) | OD (Tubulin (Bos taurus) [1]) | IC50 (MDA-MB-231) | IC50 (MCF7) | IC50 (MCF-10A) | inhibition [2] | inhibition [3] | inhibition [4] | inhibition (Tubulin (Bos taurus) [5]) | inhibition (Tubulin (Bos taurus) [6]) |
| --- | --- | --- | --- | --- | --- | --- | --- | --- | --- |
| CC(=O)O[C@H]1C(=O)[C@@]2(C)[C@H]([C@H](OC(=O)c3ccccc3)[C@]3(O)C[C@H](OC(=O)[C@H](O)[C@@H](NC(=O)c4ccccc4)c4ccccc4)C(C)=C1C3(C)C)[C@]1(OC(C)=O)CO[C@@H]1C[C@@H]2O | 0.52 | – | – | – | – | – | – | – | – |
| O=c1[nH]c(NC2CCCC2)nc2ccc3c4ccccc4sc3c12 | – | 5.59 µM | 45.6 µM | > 100 µM | – | – | – | – | – |
| O=c1[nH]c(N2CCOCC2)nc2ccc3c4ccccc4sc3c12 | – | 9.43 µM | 21.2 µM | > 100 µM | – | – | – | – | – |
| CCCNc1nc2ccc3c4ccccc4sc3c2c(=O)[nH]1 | 0.24 | 3.88 µM | 40.7 µM | > 100 µM | Active | inactive | inactive | Active | – |
| CCCCNc1nc2ccc3c4ccccc4sc3c2c(=O)[nH]1 | – | 38.9 µM | 74.5 µM | > 100 µM | – | – | – | – | – |
| CC[C@]1(O)C[C@@H]2CN(CCc3c([nH]c4ccccc34)[C@@](C(=O)OC)(c3cc4c(cc3OC)N(C)[C@H]3[C@@](O)(C(=O)OC)[C@H](OC(C)=O)[C@]5(CC)C=CCN6CC[C@]43[C@@H]65)C2)C1 [VINBLASTINE] | 0.2 | – | 15 µM | 25.9 µM | – | – | – | – | – |
| CCCN(CCC)c1nc2ccc3c4ccccc4sc3c2c(=O)[nH]1 | 0.26 | 4.69 µM | 42 µM | > 100 µM | – | inactive | inactive | – | Active |
| CCCCCN(CCCCC)c1nc2ccc3c4ccccc4sc3c2c(=O)[nH]1 | – | 42.4 µM | 75.2 µM | > 100 µM | – | – | – | – | – |
| Cc1c2ccncc2c(C)c2c1[nH]c1ccccc12 [ELLIPTECINE] | – | 1.85 µM | – | 1.2 µM | Active | – | – | – | – |
